Results reported in article PMC3016090 (ChemMedChem, 2009).
Read-outs that look alike come from different tables or passages of the source. Marks after values point to notes of the source that are not given here.

How the values were obtained:
FAAH [1] = biological target: T1, FAAH (Rattus norvegicus, UniProt P97612); assay: FAAH activity in vitro, rat brain membranes, [3H]-anandamide hydrolysis; format: biochemical
T1 sequence (P97612 1-579): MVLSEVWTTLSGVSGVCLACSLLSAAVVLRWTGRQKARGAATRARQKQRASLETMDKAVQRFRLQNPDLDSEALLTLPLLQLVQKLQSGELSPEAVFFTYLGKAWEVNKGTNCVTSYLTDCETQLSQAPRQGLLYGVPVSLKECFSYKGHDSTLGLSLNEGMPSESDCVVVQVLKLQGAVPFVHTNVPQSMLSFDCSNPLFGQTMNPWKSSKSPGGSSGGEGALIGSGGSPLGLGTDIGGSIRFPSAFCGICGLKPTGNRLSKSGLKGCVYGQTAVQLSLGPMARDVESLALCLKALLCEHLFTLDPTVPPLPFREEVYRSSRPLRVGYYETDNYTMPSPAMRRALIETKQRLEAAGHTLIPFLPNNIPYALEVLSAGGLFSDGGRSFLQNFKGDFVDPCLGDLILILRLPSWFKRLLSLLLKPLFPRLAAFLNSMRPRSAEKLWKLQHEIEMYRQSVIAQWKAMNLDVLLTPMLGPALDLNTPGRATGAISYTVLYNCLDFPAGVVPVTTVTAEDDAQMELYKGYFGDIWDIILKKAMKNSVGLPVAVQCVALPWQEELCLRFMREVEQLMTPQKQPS

Stability in rat plasma = format: in vitro ADME; details: for Rat Plasma t1/2: 80% rat plasma in PBS pH 7.4, 37 °C; for half-life at 1 μM: rat, pooled rat plasma diluted to 80% (vol/vol) with PBS, pH 7.4
In short: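 Heparinized rat blood from cardiac puncture gave plasma (1,900 x g), pooled and diluted to 80% v/v with 100 mM PBS, pH 7.4. Test compound was added from a 100 μM DMSO stock and incubated at 37 °C with shaking. Timed samples were quenched in ice-cold acetonitrile, spun, and analysed by reversed-phase HPLC-UV against plasma calibration curves. Apparent t1/2 came from log-concentration-versus-time regression.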

[2] = Stability in phosphate buffered saline at pH 7.4; format: physicochemical; details: PBS pH 7.4, 37 °C; for pH 7.4 (%), percent remaining after 24 h incubation: 1 μM compound
In short: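 Test compound at 1 μM final (1% DMSO) in 10 mM PBS, pH 7.4, at 37 °C. Aliquots were taken at intervals and quantified by LC against calibration curves built in spiked PBS. Reported as percent remaining after 24 h.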

[3] = Brain tissue and serum drug levels in mice by LC/MS; format: in vivo, mouse; details: 1 mg-kg^−1 i.p.; for AUC in the brain: 2 h time-course, n = 3; for Cmax in brain tissue: single administration, n = 3 per timepoint
FAAH [4] = biological target: T2, FAAH (Mus musculus, UniProt O08914); assay: Brain FAAH activity measured ex vivo after i.p. administration in mice; details: for ID50 / Percent FAAH activity remaining at 1 mg-kg^−1 / inhibition of brain FAAH activity in vivo: mice; for ID50 / inhibition of brain FAAH activity in vivo: i.p.; for ID50: brain FAAH activity ex vivo; for Percent FAAH activity remaining at 1 mg-kg^−1: 1 mg-kg^−1 i.p., brain FAAH ex vivo, printed in ID50 column; for inhibition of brain FAAH activity in vivo: doses up to 1 mg-kg^−1; for ED50: mouse, ip, read-out: ID50
T2 sequence (O08914 1-579): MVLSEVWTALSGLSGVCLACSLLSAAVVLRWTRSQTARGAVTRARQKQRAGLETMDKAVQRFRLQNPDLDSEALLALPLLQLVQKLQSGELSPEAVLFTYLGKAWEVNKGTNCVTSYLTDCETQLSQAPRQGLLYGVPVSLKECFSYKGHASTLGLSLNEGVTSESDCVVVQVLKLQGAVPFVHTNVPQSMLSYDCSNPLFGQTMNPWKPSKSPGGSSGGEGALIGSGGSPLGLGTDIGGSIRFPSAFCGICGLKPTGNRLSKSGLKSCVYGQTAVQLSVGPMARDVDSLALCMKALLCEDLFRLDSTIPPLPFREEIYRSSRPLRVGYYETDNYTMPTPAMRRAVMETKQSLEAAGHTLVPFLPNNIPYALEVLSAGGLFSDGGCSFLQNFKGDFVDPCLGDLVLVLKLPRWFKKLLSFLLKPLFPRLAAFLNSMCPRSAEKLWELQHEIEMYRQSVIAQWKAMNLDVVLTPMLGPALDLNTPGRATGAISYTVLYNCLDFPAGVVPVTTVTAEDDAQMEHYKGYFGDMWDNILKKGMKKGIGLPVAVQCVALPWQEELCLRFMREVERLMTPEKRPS
In short: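 Mice received a single i.p. injection. Brains were frozen in liquid N2, thawed, homogenized in 10 vol ice-cold 50 mM Tris pH 7.5 with 0.32 M sucrose, and spun at 1000 x g for 10 min at 4 °C. Homogenate (50 μg protein) was incubated for 30 min at 37 °C in 50 mM Tris pH 7.5 with 0.05% fatty acid-free BSA and 10 μM anandamide plus [3H]-anandamide. Reactions were stopped with chloroform/methanol (1:1), and aqueous-layer radioactivity was scintillation counted.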

liver carboxylesterases = format: biochemical; details: rat liver microsomes, 30, 100 and 300 nM
In short: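 Commercial rat liver microsomes (2.5 μg) were preincubated with test compound for 30 min at room temperature. p-Nitrophenylacetate was then added (1 mM final). After 20 min, p-nitrophenol formation was read as absorbance at 405 nm.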

[5] = rat brain membranes, 10 μM anandamide, no pre-incubation

Structure (SMILES): O=C(NC1CCCCC1)Oc1cccc(-c2ccccc2)c1 [Compound 1a]
- IC50 (FAAH [1]; [5]): 25.6 ± 2 nM
- Rat Plasma t1/2 (Stability in rat plasma): 42.7 ± 3.7 min
- pH 7.4 (%), percent remaining after 24 h incubation [2]: 41.1 ± 1.1%
- AUC in the brain [3]: 2589 ± 423 arbitrary units
- Cmax in brain tissue [3]: 74 ± 3 pmol/g
- ID50 (FAAH [4]): 0.81 mg/kg

Structure (SMILES): O=C(NCCCCc1ccccc1)Oc1cccc(-c2ccccc2)c1 [Compound 1b]
- IC50 (FAAH [1]; [5]): 9.4 ± 2.8 nM
- Rat Plasma t1/2 (Stability in rat plasma): 6.6 ± 0.7 min
- plasma t1/2, fold shorter than URB524 (Stability in rat plasma; rat plasma, versus URB524): approximately 6 fold
- pH 7.4 (%), percent remaining after 24 h incubation [2]: 35.9 ± 2.7%
- ID50 (FAAH [4]): 0.96 mg/kg

Structure (SMILES): O=C(NCCCCCCCCc1ccccc1)Oc1cccc(-c2ccccc2)c1 [Compound 1c]
- IC50 (FAAH [1]; [5]): 5.4 ± 0.5 nM
- in vitro FAAH potency relative to parent URB524 (times more potent) (FAAH [1]; ratio of IC50 versus URB524): approximately 5 fold
- Rat Plasma t1/2 (Stability in rat plasma): 7.0 ± 0.1 min
- pH 7.4 (%), percent remaining after 24 h incubation [2]: 65.9 ± 3.1%
- Percent FAAH activity remaining at 1 mg-kg^−1 (FAAH [4]): 105% ^[b]
- inhibition of brain FAAH activity in vivo (FAAH [4]): completely inactive in vivo

Structure (SMILES): NC(=O)c1cccc(-c2cccc(OC(=O)NC3CCCCC3)c2)c1 [Compound 1d]
- half-life at 1 μM (Stability in rat plasma): 33 ± 0.5 min
- pH 7.4 (%), percent remaining after 24 h incubation [2]: 40.2 ± 0.6%
- AUC in the brain [3]: 6036 ± 899 arbitrary units
- Cmax in brain tissue [3]: 226 ± 29 pmol/g
- ED50 (FAAH [4]): 0.22 mg/kg

Structure (SMILES): NC(=O)c1cccc(-c2cccc(OC(=O)NCCCCCCCCc3ccccc3)c2)c1 [Compound 1f, 8-Phenyloctylcarbamic acid 3′-carbamoylbiphenyl-3-yl ester]
- IC50 (FAAH [1]): 0.26 ± 0.02 nM
- half-life at 1 μM (Stability in rat plasma): 4 ± 0.1 min
- pH 7.4 (%), percent remaining after 24 h incubation [2]: 42.8 ± 1.4%
- drug levels in serum and brain after administration [3]: little or no increase in drug levels in serum and brain
- Percent FAAH activity remaining at 1 mg-kg^−1 (FAAH [4]): 65%^b
- inhibition of brain FAAH activity in vivo (FAAH [4]): little or no

Structure (SMILES): Nc1ccc(OC(=O)NC2CCCCC2)cc1-c1ccccc1 [Compound 1h, Cyclohexylcarbamic acid 6-aminobiphenyl-3-yl ester]
- effect on liver carboxylesterase activities compared to URB597 (liver carboxylesterases): reduced effects on liver carboxylesterase activities
- IC50 (FAAH [1]): 27.2 ± 4.8 nM
- pH 7.4 (%), percent remaining after 24 h incubation [2]: 89.0 ± 0.5%
- ED50 (FAAH [4]): 0.18 mg/kg

Structure (SMILES): O=C(NC1CCCCC1)Oc1ccc([N+](=O)[O-])c(-c2ccccc2)c1 [Compound 1i, Cyclohexylcarbamic acid 6-nitrobiphenyl-3-yl ester]
- IC50 (FAAH [1]): > 30000 nM
- pH 7.4, value expressed as t1/2 [2]: 1.7 ± 0.1 ^[c] min
